Laboratory results reported in ChEMBL document CHEMBL5257020, “Discovery of a 9-mer Cationic Peptide (LTX-315) as a Potential First in Class Oncolytic Peptide” (J Med Chem, 2016).
Where a SMILES comes first, the peptide text is derived from it. [ ]: non-standard residue; d: D form. ξ: configuration not given here. ξDip = NC(C(=O)O)C(c1ccccc1)c1ccccc1

Experiment: Protein binding in human plasma assessed as bound fraction at 200 to 1000 ng/ml incubated for 20 hrs in presence of AEBSF by LC-MS/MS analysis
Format: ADME, cell-free
Conditions: dose 200-1000 ng/ml, read-out: PPB
Summary of the method: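 Pooled plasma (human volunteers; Han Wistar rat; Beagle dog) containing AEBSF 1 mg/mL. Spiked to 200, 500 or 1000 ng/mL final, in duplicate. Ultracentrifuged 45 000 rpm, 37 °C, 20 h. Supernatant quantified by LC–MS/MS. % bound = [(C − CS)/C] × 100. Values are upper limits because of residual degradation.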

fraction unbound at 20 h: > 0.2
Structure (SMILES): NCCCC[C@H](NC(=O)C(NC(=O)[C@H](Cc1c[nH]c2ccccc12)NC(=O)[C@H](CCCCN)NC(=O)[C@H](CCCCN)NC(=O)[C@H](Cc1c[nH]c2ccccc12)NC(=O)[C@H](Cc1c[nH]c2ccccc12)NC(=O)[C@H](CCCCN)NC(=O)[C@@H](N)CCCCN)C(c1ccccc1)c1ccccc1)C(N)=O (stereo partly specified) (H-KKWWKKW[ξDip]K-NH2)
